For data set [1], the target named is Melanin-concentrating hormone receptor 2 (Homo sapiens) (UniProt Q969V1). Briefly: Binding affinity to human MCHR2 assessed as inhibition of MCH-mediated calcium ion influx by FLIPR assay. Type of data set: functional.
Data set [2] deals with T1, Melanin-concentrating hormone receptor 1 (Homo sapiens, UniProt Q99705). Nature of the data set: Binding affinity to human MCHR1 by radioligand binding assay.
The target in data set [3] is Melanin-concentrating hormone receptor 1 (Mus musculus) (UniProt Q8JZL2). Nature of the data set: Inhibition of MCH-ADO binding to mouse brain at 30 mg/kg, po after 6 hrs. It is filed as functional, organism-based. On the set-up: dose 30 mg/kg. The method, boiled down: (§1)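 Mouse ex vivo receptor binding after a single 30 mg/kg oral dose: MCH-ADO binding was measured at 6 h and 24 h post-dose and expressed as percent inhibition relative to vehicle controls, mean ± SEM, n = 3.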
Chain of Melanin-concentrating hormone receptor 1 (Mus musculus) (Q8JZL2 whole entry): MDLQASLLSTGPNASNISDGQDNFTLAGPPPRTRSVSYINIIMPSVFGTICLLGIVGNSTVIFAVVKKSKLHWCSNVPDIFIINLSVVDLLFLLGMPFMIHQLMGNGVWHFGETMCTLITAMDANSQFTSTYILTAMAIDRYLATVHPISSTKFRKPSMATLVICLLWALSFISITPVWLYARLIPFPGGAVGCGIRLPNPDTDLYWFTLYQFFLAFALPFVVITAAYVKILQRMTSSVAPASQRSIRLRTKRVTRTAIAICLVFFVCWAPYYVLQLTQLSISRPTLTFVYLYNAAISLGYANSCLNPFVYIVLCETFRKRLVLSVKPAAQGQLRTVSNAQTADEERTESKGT

Data set [4] has the same target. Briefly: Inhibition of MCH-ADO binding to mouse brain at 30 mg/kg, po after 24 hrs. It is filed as functional, organism-based. On the set-up: dose 30 mg/kg. The method, boiled down:
as §1

Data set [5] has as its system Mus musculus. Briefly: Inhibition of cumulative food intake in DIO mouse at 30 mg/kg, po after 2 hrs. Type of data set: functional. The essentials:
(§2)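 Diet-induced obese mice were fasted 24 h, then given 30 mg/kg orally 1 h before dark onset. Food was returned at dark onset, and cumulative intake was measured at 2, 6 and 24 h. Results are expressed as percent inhibition versus vehicle-treated controls.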

In data set [6] the test system is Mus musculus. Briefly: Inhibition of cumulative food intake in DIO mouse at 30 mg/kg, po after 6 hrs. It is filed as functional. The essentials:
as §2

Data set [7] has as its system Mus musculus. Nature of the data set: Inhibition of cumulative food intake in DIO mouse at 30 mg/kg, po after 24 hrs. Type of data set: functional. The method, boiled down: as §2
For the next data set, the system named is Rattus norvegicus. Nature of the data set: AUC(0-6h) in rat at 10 mg/kg, po. As to conditions: in vivo.
For data set [8], the target named is T1, Melanin-concentrating hormone receptor 1. Nature of the data set: Binding affinity to human MCHR1 assessed as inhibition of MCH-mediated calcium ion influx by FLIPR assay. Type of data set: functional. The essentials:
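Functional antagonism at human MCH-R1: cells expressing hMCH-R1 were read by FLIPR for block of MCH-mediated Ca2+ influx, and the value was reported as Kb.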

The structures appear in SMILES notation. pKi: −log10 of the molar value.

Chain of Melanin-concentrating hormone receptor 2 (Homo sapiens) (Q969V1 whole entry): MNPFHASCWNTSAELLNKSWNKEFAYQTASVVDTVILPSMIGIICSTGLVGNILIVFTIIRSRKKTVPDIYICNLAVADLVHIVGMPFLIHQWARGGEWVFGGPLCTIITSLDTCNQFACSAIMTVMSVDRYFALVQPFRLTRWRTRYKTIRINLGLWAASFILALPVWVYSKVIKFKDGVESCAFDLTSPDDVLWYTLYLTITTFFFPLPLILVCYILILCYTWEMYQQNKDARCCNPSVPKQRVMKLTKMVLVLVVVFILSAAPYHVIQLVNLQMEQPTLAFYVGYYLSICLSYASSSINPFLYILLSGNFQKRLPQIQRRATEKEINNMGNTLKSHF
T1 sequence (Q99705 whole entry): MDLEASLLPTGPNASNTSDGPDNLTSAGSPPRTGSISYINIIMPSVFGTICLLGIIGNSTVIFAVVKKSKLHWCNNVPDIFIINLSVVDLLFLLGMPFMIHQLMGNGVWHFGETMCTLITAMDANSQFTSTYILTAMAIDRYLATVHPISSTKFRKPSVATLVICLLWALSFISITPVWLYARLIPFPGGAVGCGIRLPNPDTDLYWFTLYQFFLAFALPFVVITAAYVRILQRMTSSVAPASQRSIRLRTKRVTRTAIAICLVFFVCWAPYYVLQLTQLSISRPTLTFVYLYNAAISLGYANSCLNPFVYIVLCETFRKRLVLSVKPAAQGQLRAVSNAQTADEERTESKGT

On to `CCN(CC)CCN1CCC2(CC1)CC2(c1ccc(-c2cccc(C#N)c2)cc1)c1nc2cc(F)c(C(F)(F)F)cc2[nH]1` (configuration not stated), for which the Activity in [1] is more than 3 µM. Moreover, the pKi (usually the negative decadic logarithm of the Ki, by convention in mol/L) in data set [2] was 7.82.

`CS(=O)(=O)N1CCC(=C(c2ccc(-c3cccc(C#N)c3)cc2)c2nc3cc(F)c(C(F)(F)F)cc3[nH]2)CC1`: the Activity in [1] is more than 3 µM. In data set [2], the pKi was 7.15.

On to `N#Cc1cccc(-c2ccc(C3(c4nc5cc(F)c(C(F)(F)F)cc5[nH]4)CC34CCN(CC(=O)O)CC4)cc2)c1` (configuration not stated), for which the Activity in [1] is more than 3 µM. Also, the pKi in data set [2] was 7.39.

On to `N#Cc1cccc(-c2ccc(C(=C3CCN(CC(N)=O)CC3)c3nc4cc(C(F)(F)F)c(F)cc4[nH]3)cc2)c1`, for which the pKi in data set [2] is 7.81.

Take `N#Cc1cnc(O)c(-c2ccc(C(=C3CCN(CC4CC4)CC3)c3nc4cc(F)c(C(F)(F)F)cc4[nH]3)cc2)c1`: the Activity in [1] is more than 3 µM.

For the compound `N#Cc1cccc(-c2ccc(C(=C3CCN(CC4CC4)CC3)c3nc4cc(Cl)cc(Cl)c4[nH]3)cc2)c1`, the Activity in data set [1] is more than 3 µM. Further, the negative logarithm of the Ki (pKi) in [2] was 7.06.

On to `N#Cc1cccc(-c2ccc(C(=C3CCN(CC4CC4)CC3)c3nc4cc(C#N)ccc4[nH]3)cc2)c1`, for which the Activity in data set [1] is more than 3 µM.

In the case of `N#Cc1cccc(-c2ccc(C(=C3CCN(CC4CC4)CC3)c3nc4cc(C(F)(F)F)c(F)cc4[nH]3)cc2)c1`, the Activity in data set [1] was more than 3 µM. The inhibition (in general, the share of the control response that was lost under treatment) in data set [3] is 96%; in [4] it was 84%. The inhibition in vivo (commonly the drop in the measured response relative to a control, in per cent) at 30 mg/kg in the data set on Mus musculus [5] is 31%; with Mus musculus [6] it was 32.6%; with Mus musculus [7] it was 18.6%.

As to `N#Cc1cccc(-c2ccc(C(=C3CCN(C(=O)c4cccs4)CC3)c3nc4cc(C(F)(F)F)c(F)cc4[nH]3)cc2)c1`, the Activity in data set [1] was more than 3 µM.

Regarding `CC(C)S(=O)(=O)N1CCC2(CC1)CC2(c1ccc(-c2cccc(C#N)c2)cc1)c1nc2cc(F)c(C(F)(F)F)cc2[nH]1` (configuration not stated), the Activity in data set [1] is more than 3 µM. For the same compound, the negative-log Ki (pKi) in [2] is 7.17.

Consider `N#Cc1cccc(-c2ccc(C(=C3CCN(CC4CC4)CC3)c3nc4cc(F)c(F)cc4[nH]3)cc2)c1`, for which the Activity in data set [1] was more than 3 µM. The compound further had a pKi in data set [2] of 7.28.

`Cn1cccc1C(=O)N1CCC(=C(c2ccc(-c3cccc(C#N)c3)cc2)c2nc3cc(C(F)(F)F)c(F)cc3[nH]2)CC1` showed a negative-log Ki (pKi) in data set [2] of 8.00.

On to `NC(=O)c1cccc(-c2ccc(C(=C3CCN(CC4CC4)CC3)c3nc4cc(F)c(C(F)(F)F)cc4[nH]3)cc2)c1`, for which, in data set [1], the Activity is more than 3 µM.

As to `Fc1cc2[nH]c(C(=C3CCN(CC4CC4)CC3)c3ccc(-c4cncnc4)cc3)nc2cc1C(F)(F)F`, the Activity in [1] is more than 3 µM.

For the compound `N#Cc1cncc(-c2ccc(C(=C3CCN(CC4CC4)CC3)c3nc4cc(C(F)(F)F)c(F)cc4[nH]3)cc2)c1`, in data set [1], the Activity was more than 3 µM. In data set [2], this compound showed a pKi of 7.99.

For the compound `N#Cc1cccc(-c2ccc(C(=C3CCN(CCO)CC3)c3nc4cc(C(F)(F)F)c(F)cc4[nH]3)cc2)c1`, in data set [2], the negative logarithm of the Ki (pKi) was 8.14.

`CCN(CC)C(=O)N1CCC(=C(c2ccc(-c3cccc(C#N)c3)cc2)c2nc3cc(F)c(C(F)(F)F)cc3[nH]2)CC1`: the Activity in [1] was more than 3 µM. In addition, the negative-log Ki (pKi) in [2] was 7.66.

Consider `Oc1ccc(-c2ccc(C(=C3CCN(CC4CC4)CC3)c3nc4cc(F)c(C(F)(F)F)cc4[nH]3)cc2)cn1`, for which, in data set [1], the Activity was more than 3 µM. Further, the negative-log Ki (pKi) in [2] is 6.76.

For the compound `NC(=O)c1cccc(-c2ccc(C(=C3CCN(CC4CC4)CC3)c3nc4cc(C(F)(F)F)c(F)cc4[nH]3)cc2)c1`, in data set [2], the pKi is 7.11.

Turning to `N#Cc1ccccc1-c1ccc(C(=C2CCN(CC3CC3)CC2)c2nc3cc(C(F)(F)F)c(F)cc3[nH]2)cc1`, the Activity in data set [1] was more than 3 µM. The pKi in [2] is 6.33.

In the case of `N#Cc1ccc(F)c(-c2ccc(C(=C3CCN(CC4CC4)CC3)c3nc4cc(F)c(C(F)(F)F)cc4[nH]3)cc2)c1`, in data set [1], the Activity was more than 3 µM. Also, the inhibition is 92% in data set [3] and 80% in data set [4].

For `N#CCc1cccc(-c2ccc(C(=C3CCN(CC4CC4)CC3)c3nc4cc(C(F)(F)F)c(F)cc4[nH]3)cc2)c1`, the Activity in data set [1] is more than 3 µM. Moreover, the pKi in [2] was 7.59.

On to `CC(=O)N1CCC(=C(c2ccc(-c3cccc(C#N)c3)cc2)c2nc3cc(F)c(C(F)(F)F)cc3[nH]2)CC1`, for which the Activity in data set [1] is more than 3 µM. This compound had an inhibition in [3] of 48%. Also, in the data set with Rattus norvegicus, the area under the curve (AUC) (usually the area under the concentration-time curve, a measure of exposure) is 5250 ng·h/mL. In data set [2], the pKi was 7.51.

For `CC(C)S(=O)(=O)N1CCC(=C(c2ccc(-c3cccc(C#N)c3)cc2)c2nc3cc(F)c(C(F)(F)F)cc3[nH]2)CC1`, the Activity in data set [1] was more than 3 µM.

Consider `N#Cc1cccc(-c2ccc(C3(c4nc5cc(C(F)(F)F)c(F)cc5[nH]4)CC34CCNCC4)cc2)c1` (configuration not stated), for which the Activity in [1] is more than 3 µM.

On to `Cn1cccc1C(=O)N1CCC(=C(c2ccc(-c3cccc(C#N)c3)cc2)c2nc3cc(F)c(C(F)(F)F)cc3[nH]2)CC1`, for which the Activity in data set [1] was more than 3 µM.

As for `N#Cc1cccc(-c2ccc(C(=C3CCN(CC4CC4)CC3)c3nc4cc(Cl)c(Cl)cc4[nH]3)cc2)c1`, in [8], the Kb is 0.07 µM. For the same compound, the Activity in data set [1] was more than 3 µM. For the same compound, the inhibition stood at 68% in data set [3] and 54% in data set [4]. Also, the figures for the inhibition in vivo at 30 mg/kg in the data set on Mus musculus [5], with Mus musculus [6] and in the data set with Mus musculus [7] were 37.4%, 41.8% and 26.8%, respectively. For the same compound, the AUC in the data set with Rattus norvegicus turned out to be 6640 ng·h/mL. The compound further had a negative-log Ki (pKi) in [2] of 7.82.

Consider `N#Cc1cccc(-c2ccc(C(=C3CCN(CCO)CC3)c3nc4cc(F)c(C(F)(F)F)cc4[nH]3)cc2)c1`, for which the Activity in [1] is more than 3 µM.

Regarding `CCN(CC)C(=O)N1CCC2(CC1)CC2(c1ccc(-c2cccc(C#N)c2)cc1)c1nc2cc(F)c(C(F)(F)F)cc2[nH]1` (configuration not stated), the Activity in data set [1] was more than 3 µM. For the same compound, the pKi in [2] is 6.66.

Regarding `CN(C)S(=O)(=O)N1CCC(=C(c2ccc(-c3cccc(C#N)c3)cc2)c2nc3cc(F)c(C(F)(F)F)cc3[nH]2)CC1`, in data set [1], the Activity was more than 3 µM. Further, in data set [2], the pKi was 7.19.

On to `CN(C)C(=O)N1CCC2(CC1)CC2(c1ccc(-c2cccc(C#N)c2)cc1)c1nc2cc(F)c(C(F)(F)F)cc2[nH]1` (configuration not stated), for which, in data set [1], the Activity was more than 3 µM. The compound further showed a pKi in data set [2] of 7.49.

For `N#Cc1cccc(-c2ccc(C(=C3CCN(CC(N)=O)CC3)c3nc4cc(F)c(C(F)(F)F)cc4[nH]3)cc2)c1`, the Activity in data set [1] was more than 3 µM.

For `CS(=O)(=O)c1cccc(-c2ccc(C(=C3CCN(CC4CC4)CC3)c3nc4cc(F)c(C(F)(F)F)cc4[nH]3)cc2)c1`, the Activity in data set [1] was more than 3 µM.

As for `N#Cc1cccc(-c2ccc(C(=C3CCN(C(=O)C4CC4)CC3)c3nc4cc(C(F)(F)F)c(F)cc4[nH]3)cc2)c1`, the Activity in data set [1] is more than 3 µM. Also, the pKi in data set [2] is 7.51.

Consider `N#Cc1cccc(-c2ccc(C3(c4nc5cc(C(F)(F)F)c(F)cc5[nH]4)CC34CCN(C(=O)N3CCCC3)CC4)cc2)c1` (configuration not stated), for which the Activity in data set [1] was more than 3 µM.

For `CN(C)C(=O)N1CCC(=C(c2ccc(-c3cccc(C#N)c3)cc2)c2nc3cc(F)c(C(F)(F)F)cc3[nH]2)CC1`, the Activity in [1] is more than 3 µM. The inhibition in [3] was 50%. Besides, the exposure (AUC) with Rattus norvegicus worked out at 1290 ng·h/mL. This compound showed a pKi in data set [2] of 7.43.

For `N#Cc1cccc(-c2ccc(C(=C3CCN(Cc4nccs4)CC3)c3nc4cc(C(F)(F)F)c(F)cc4[nH]3)cc2)c1`, the Activity in [1] was more than 3 µM. In data set [2], the pKi is 7.35.

As to `N#Cc1cccc(-c2ccc(C3(c4nc5cc(C(F)(F)F)c(F)cc5[nH]4)CC34CCN(Cc3ccccc3)CC4)cc2)c1` (configuration not stated), the Activity in data set [1] was more than 3 µM.

On to `N#Cc1ccc(F)c(-c2ccc(C(=C3CCN(CC4CC4)CC3)c3nc4cc(C(F)(F)F)c(F)cc4[nH]3)cc2)c1`, for which, in the data set with Rattus norvegicus, the exposure (AUC) is 3000 ng·h/mL. The same compound gave a negative-log Ki (pKi) in data set [2] of 8.41.

Consider `N#Cc1cccc(-c2ccc(C3(c4nc5cc(C(F)(F)F)c(F)cc5[nH]4)CC34CCN(CC3CC3)CC4)cc2)c1` (configuration not stated), for which the Activity in data set [1] was more than 3 µM. Besides, the inhibition in data set [3] turned out to be 74%.

For the compound `N#Cc1c[nH]c(=O)c(-c2ccc(C(=C3CCN(CC4CC4)CC3)c3nc4cc(C(F)(F)F)c(F)cc4[nH]3)cc2)c1`, the negative logarithm of the Ki (pKi) in data set [2] was 7.00.

`N#Cc1cccc(-c2ccc(C(=C3CCNCC3)c3nc4cc(C(F)(F)F)c(F)cc4[nH]3)cc2)c1`: the Activity in data set [1] was more than 3 µM. In [2], this compound showed a pKi of 8.44.
